# Bioassay records deposited in PubChem by several laboratories.
# Shown are actives, neighbours in structure and some others; about 0.97% of the full set was active somewhere.
# GASC-1 inh = human JMJD2C demethylase inhibition. Q9H3R0. GST-JMJD2C(1-420) H3K9me3 demethylation, DELFIA europium. inhibition, % at 2.35 µM. hit rate 0.069% among 330,000. AID 2099;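 active = more than half of a compound's replicate wells show inhibition beyond 50%, single wells judged on their own value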;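 note: signal counts dimethyl H3K9 product captured on neutravidin plate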
# A3A deaminase = inhibitors of human APOBEC3A DNA deaminase; P31941; recombinant A3A, FAM/TAMRA ssDNA deamination fluorescence; inhibition, % at 20 µM; hit rate 0.41% among 330,000;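 active = at least 40% inhibition at 20 µM here, with at most 30% in a related deaminase screen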
# A3G deaminase = APOBEC3G (human) deaminase inhibition. recombinant A3G, ssDNA deamination FAM/TAMRA fluorescence. inhibition, % at 20 µM. hit rate 0.28% among 330,000. Q9HC16;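 active = inhibition of at least 40% at 20 µM, with no more than 30% in the related APOBEC3A deaminase screen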
# Target sequence (Q9HC16 whole entry, looked up): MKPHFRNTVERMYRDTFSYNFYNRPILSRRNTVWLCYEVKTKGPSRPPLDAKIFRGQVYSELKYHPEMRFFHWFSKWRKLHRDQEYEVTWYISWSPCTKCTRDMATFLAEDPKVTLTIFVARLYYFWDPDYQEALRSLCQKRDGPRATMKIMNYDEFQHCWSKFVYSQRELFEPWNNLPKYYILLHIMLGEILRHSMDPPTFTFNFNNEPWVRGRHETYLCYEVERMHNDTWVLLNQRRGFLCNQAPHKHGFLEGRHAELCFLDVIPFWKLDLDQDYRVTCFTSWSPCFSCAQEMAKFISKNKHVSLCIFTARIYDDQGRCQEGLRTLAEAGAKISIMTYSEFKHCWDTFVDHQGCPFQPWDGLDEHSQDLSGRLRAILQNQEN
# UCH37 DUB inh = blocks the human deubiquitinase UCH37; purified proteasome/UCH37, Ub-AMC cleavage fluorescence; inhibition, % (no concentration beside the values); hit rate 0.33% among 330,000;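 active = mean inhibition over replicate wells above about 20%, limit read from the data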
#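 system = Proteasome-associated human UCH37 deubiquitinase | amount = 0.15 nM proteasome as dispensed | medium = pH 7.4 Tris-HCl (50 mM) with ovalbumin, ATP-MgCl2, DTT | incubation = 30 min preincubation with enzyme, 25 min cleavage at room temperature | detection = AMC fluorescence 355/460 nm | read-out basis = percent inhibition | controls = no-proteasome and no-compound wells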
# UCH37 reconfirm = UCH37 Ub-AMC cleavage inhibition, confirmed. shares compounds with UCH37 DUB inh. Proteasome-bound UCH37, Ub-AMC cleavage fluorescence. inhibition, % at 20 µM. hit rate 27% among 480. AID 624100;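 active = average inhibition over replicates above about 50%, so the earlier screening hit is confirmed, limit read from the data; inactive = the rest, counted as false positives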;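 note: based on cleavage rate fitted by regression over a 30 min kinetic read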
# A number is an active result; – = inactive; · = not tested or not shown.
SMILES,GASC-1 inh,A3A deaminase,A3G deaminase,UCH37 DUB inh,UCH37 reconfirm
O=C(O)c1cc(-c2ccc(/C=C3/SC(=S)N(Cc4ccccc4)C3=O)o2)ccc1Cl,·,·,·,45,60
CC(CC(=O)Nc1ccc2c(c1)OCCO2)=NNC(=O)COc1ccc(C)cc1,·,·,·,–,·
COc1cc(C(=O)NCC(=O)NN=Cc2cccc(OC(=O)c3ccco3)c2)cc(OC)c1OC,·,·,·,–,·
Cc1ccccc1OCC(=O)ON=C(N)Cc1ccc(Cl)cc1,·,·,·,44,–
Cc1csc(=NN=C2CCCCC2)n1Cc1ccco1,·,·,·,–,·
Cc1cc(C)c[n+](C2=C([O-])c3ccccc3C(=O)/C2=N\S(=O)(=O)c2cccs2)c1,–,–,–,27,–
O=C(NC1(O)C(=O)c2ccccc2C1=O)c1ccc(C(F)(F)F)cc1,–,–,–,79,69
COc1ccc2ccccc2c1C=NNC(=O)c1nnn(-c2nonc2N)c1CN(C)C,·,·,·,–,·
CCCCNC(=O)c1onc(CSc2ccc(Cl)cc2)c1C(=O)NCCCC,–,–,–,36,–
CCOC(=O)NN=Cc1ccc(OC(=O)c2ccc3c(c2)OCO3)cc1,·,·,·,–,·
COc1ccc2ccccc2c1C=NNC(=O)c1cccnc1,·,·,·,–,·
Cc1c(C(=O)NN=Cc2ccccn2)nnn1-c1nonc1N,·,·,·,–,·
COc1cc(/C=N\NC(=O)c2cccc(Cl)c2)ccc1Oc1ccc([N+](=O)[O-])cn1,–,–,–,·,·
CC(=O)Nc1ccc(C=NNc2ccc(S(=O)(=O)Nc3ccccc3C(=O)O)cc2[N+](=O)[O-])cc1,–,–,–,–,·
CC(=NNC(=O)C(N)=O)c1ccc(OC(F)F)cc1,·,·,·,–,·
O=C(OCc1nnc(-c2ccccc2)o1)c1ccc([N+](=O)[O-])s1,–,–,–,80,–
CCN1/C(=C/c2ccc3cc(C)ccc3[n+]2CC)Sc2ccccc21,–,–,–,36,–
O=C(COC(=O)c1ccc([N+](=O)[O-])s1)Nc1ccccc1,–,–,–,60,–
CC(=O)c1ccc(NC(=O)C(C)OC(=O)CCCN=C2NS(=O)(=O)c3ccccc32)cc1 (stereo not given),–,–,–,–,·
O=C(O)c1ccc(C=Nn2cc(-c3ccccc3)[nH]c2=S)cc1,·,·,·,–,·
CC1(C)OC(c2ccccc2)=C/C(=C/C=Nc2ccccc2)O1,–,–,–,48,–
Cc1ccc(O)c(NC(=O)c2ccc3c(c2)C(=O)N(CC(C)C)C3=O)c1,–,–,–,–,·
O=C(Nc1nc2ccc(F)cc2s1)C1CCN(S(=O)(=O)c2cc([N+](=O)[O-])ccc2Cl)CC1,–,–,–,–,·
Cc1ccc(NC(=O)c2cc(=O)[nH]c3ccc(S(=O)(=O)N4CCOCC4)cc23)cc1,–,–,–,–,·
COc1ccc(S(=O)(=O)N2CCOCC2)cc1NC(=O)COC(=O)c1ccc([N+](=O)[O-])s1,–,–,–,62,–
SMILES,GASC-1 inh,A3A deaminase,A3G deaminase,UCH37 DUB inh,UCH37 reconfirm
O=C(O)CCCN1C(=O)/C(=C\c2ccc(-c3nc4ccccc4s3)o2)SC1=S,–,–,–,39,–
Clc1ccc(C=NNC2=Nc3cccc4cccc2c34)cc1,·,·,·,–,·
O=C1C(Nc2ccccc2)=CC(=NS(=O)(=O)c2cccs2)c2ccccc21,·,·,·,78,–
NC1=NC(=O)/C(=C/c2ccc(Br)cc2)S1,–,–,–,–,·
Cc1cc(NC(=O)Nc2ccccc2F)ccc1Br,–,–,–,38,–
Cc1ccc(C=Nn2c(-c3cccnc3)n[nH]c2=S)o1,·,·,·,–,·
O=C(COC(=O)c1ccc([N+](=O)[O-])s1)Nc1cccc(S(=O)(=O)NC2=NCCCCC2)c1,–,–,–,62,–
Cc1ccc(C(=O)NC2(O)C(=O)c3ccccc3C2=O)cc1C,–,–,–,78,61
COc1ccc(-n2c(=S)[nH]c3sc(-c4ccccc4)cc3c2=O)c(OC)c1,–,–,–,–,·
Clc1ccc(C2=NNC(=NCC3CCCO3)SC2)cc1 (stereo not given),–,–,–,51,–
COc1ccc(C=NNC(=S)NCC2CCCO2)cc1 (stereo not given),·,·,·,–,·
O=C1c2ccccc2C(=O)c2c(O)c(O)cc(O)c21,·,–,–,–,·
CSCC[C@H](NC(=O)OC(C)(C)C)C(=O)NN=Cc1cc2ccc(C)cc2nc1Cl,·,·,·,–,·
Cc1ccccc1NC1=C/C(=N\S(=O)(=O)c2cccs2)c2ccccc2C1=O,–,–,–,78,–
O=C(COC(=O)c1ccc([N+](=O)[O-])s1)NCc1ccccc1,–,–,–,39,–
O=C(COC(=O)c1ccc([N+](=O)[O-])s1)Nc1ccc(F)cc1,–,–,–,67,77
COc1ccc(C=NNC(=O)c2cc3c(ccc4ccccc43)o2)cc1O,·,·,·,–,·
